Assay results as given in BindingDB's records for doi:10.1016/j.bmc.2010.05.001 (St. Jude Children'S Research Hospital, 2011).

Legend:
[1] = biological target: T1, Zinc finger protein GLI1 (Homo sapiens, UniProt P08151); test: Inhibition of human Gli1 expressed in mouse C3H10T1/2 cells assessed as inhibition of transcriptional activity after 24 hrs by luciferase reporter gene assay
T1 sequence (P08151 whole entry): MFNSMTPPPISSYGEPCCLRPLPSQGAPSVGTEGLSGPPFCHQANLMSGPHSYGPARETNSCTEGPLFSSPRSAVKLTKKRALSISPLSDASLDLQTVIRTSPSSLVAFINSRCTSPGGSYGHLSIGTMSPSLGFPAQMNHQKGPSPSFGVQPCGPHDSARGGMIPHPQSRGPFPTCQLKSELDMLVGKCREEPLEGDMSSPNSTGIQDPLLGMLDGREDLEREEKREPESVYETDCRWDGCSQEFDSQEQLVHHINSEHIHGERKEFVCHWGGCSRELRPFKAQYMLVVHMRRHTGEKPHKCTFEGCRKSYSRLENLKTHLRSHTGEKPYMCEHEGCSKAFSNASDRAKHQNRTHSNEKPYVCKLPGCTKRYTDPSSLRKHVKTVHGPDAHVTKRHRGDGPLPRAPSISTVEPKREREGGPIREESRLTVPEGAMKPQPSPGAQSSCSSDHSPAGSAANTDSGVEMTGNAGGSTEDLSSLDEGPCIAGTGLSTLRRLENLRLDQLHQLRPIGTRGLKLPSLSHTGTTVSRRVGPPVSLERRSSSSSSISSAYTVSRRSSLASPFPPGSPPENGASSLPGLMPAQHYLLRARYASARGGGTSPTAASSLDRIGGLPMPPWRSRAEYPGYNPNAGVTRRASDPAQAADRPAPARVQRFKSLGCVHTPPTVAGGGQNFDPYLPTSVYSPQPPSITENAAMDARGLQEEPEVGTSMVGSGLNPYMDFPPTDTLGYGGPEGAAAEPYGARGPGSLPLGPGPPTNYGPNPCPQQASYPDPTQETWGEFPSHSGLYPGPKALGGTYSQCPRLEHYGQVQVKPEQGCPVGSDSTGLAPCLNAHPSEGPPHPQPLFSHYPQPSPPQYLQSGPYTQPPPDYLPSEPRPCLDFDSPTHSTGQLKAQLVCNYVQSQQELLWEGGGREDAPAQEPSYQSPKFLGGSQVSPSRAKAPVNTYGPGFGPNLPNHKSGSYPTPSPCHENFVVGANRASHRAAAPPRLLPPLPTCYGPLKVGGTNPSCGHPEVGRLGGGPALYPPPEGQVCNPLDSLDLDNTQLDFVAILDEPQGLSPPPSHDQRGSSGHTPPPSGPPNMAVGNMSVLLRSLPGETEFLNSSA
Procedure, shortened: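 C3H10T1/2 cells transiently transfected overnight with GliLuc-BS, pRL-TK Renilla control and human Gli1 (or mouse Gli2 for Gli2 lines), 250 ng/mL each for the Gli plasmids. Firefly/Renilla dual-luciferase ratio normalized to DMSO, triplicates. Dose–response IC50 from curve fitting.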

[2] = biological target: T1, Zinc finger protein GLI1; test: Inhibition of human Gli1-mediated transcriptional activity in human Rh30 cells after 24 hrs by luciferase reporter gene assay
Procedure, shortened: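 Rh30 cells without Gli1 transfection, transfected overnight with GliLuc-BS (500 ng/mL) and pRL-CMV (2.5 ng/mL), then replated in 96-well plates. Compound given in RPMI-1640/10% FBS for 24 h at 37 °C. Firefly luminescence divided by Renilla and normalized to DMSO-treated cells (0% inhibition), triplicates.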

| IC50 [1] | IC50 [2] | SMILES |
| --- | --- | --- |
| 1.6 µM | – | CCCN(C(=O)C(C)c1cccc(C(=O)c2ccccc2)c1)c1ccc2[nH]ccc2c1 (configuration not stated) [2-(3-Benzoylphenyl)-N-(1H-indol-5-yl)-N-propylpropanamide] |
| – | 40 µM | CN(C)c1ccccc1CN1CCCN(Cc2ccccc2N(C)C)C1c1ccncc1 [2-((3-(2-(dimethylamino)benzyl)-2-(pyridin-4-yl)-tetrahydropyrimidin-1(2H)-yl)methyl)-N,N-dimethylbenzenamine] |
